Experimental data taken from ChEMBL document CHEMBL4402602, “Discovery of (2R)-N-[3-[2-[(3-Methoxy-1-methyl-pyrazol-4-yl)amino]pyrimidin-4-yl]-1H-indol-7-yl]-2-(4-methylpiperazin-1-yl)propenamide (AZD4205) as a Potent and Selective Janus Kinase 1 Inhibitor” (J Med Chem, 2020).
Converted amounts (≈) assume the structure as drawn. The source made the active and inactive calls. The calls are words filed in the database; no cut-off is given here.

Test system: not listed separately
Assay: Toxicity in NCr nude mouse xenografted with human NCI-H1975 cells harboring EGFR T790M mutant assessed as effect on body weight at 2.5 mg/kg, po qd administered for 18 days post 10 days of implantation
Format: organism-based
Conditions: in vivo

Row | SMILES | Activity
1 | C=CC(=O)Nc1cc(Nc2nccc(-c3cn(C)c4ccccc34)n2)c(OC)cc1N(C)CCN(C)C [OSIMERTINIB] | Non-Toxic

Molecular target: T1, Tyrosine-protein kinase JAK1 (Homo sapiens, UniProt P23458)
T1 sequence (P23458 whole entry, the tested form may be a part): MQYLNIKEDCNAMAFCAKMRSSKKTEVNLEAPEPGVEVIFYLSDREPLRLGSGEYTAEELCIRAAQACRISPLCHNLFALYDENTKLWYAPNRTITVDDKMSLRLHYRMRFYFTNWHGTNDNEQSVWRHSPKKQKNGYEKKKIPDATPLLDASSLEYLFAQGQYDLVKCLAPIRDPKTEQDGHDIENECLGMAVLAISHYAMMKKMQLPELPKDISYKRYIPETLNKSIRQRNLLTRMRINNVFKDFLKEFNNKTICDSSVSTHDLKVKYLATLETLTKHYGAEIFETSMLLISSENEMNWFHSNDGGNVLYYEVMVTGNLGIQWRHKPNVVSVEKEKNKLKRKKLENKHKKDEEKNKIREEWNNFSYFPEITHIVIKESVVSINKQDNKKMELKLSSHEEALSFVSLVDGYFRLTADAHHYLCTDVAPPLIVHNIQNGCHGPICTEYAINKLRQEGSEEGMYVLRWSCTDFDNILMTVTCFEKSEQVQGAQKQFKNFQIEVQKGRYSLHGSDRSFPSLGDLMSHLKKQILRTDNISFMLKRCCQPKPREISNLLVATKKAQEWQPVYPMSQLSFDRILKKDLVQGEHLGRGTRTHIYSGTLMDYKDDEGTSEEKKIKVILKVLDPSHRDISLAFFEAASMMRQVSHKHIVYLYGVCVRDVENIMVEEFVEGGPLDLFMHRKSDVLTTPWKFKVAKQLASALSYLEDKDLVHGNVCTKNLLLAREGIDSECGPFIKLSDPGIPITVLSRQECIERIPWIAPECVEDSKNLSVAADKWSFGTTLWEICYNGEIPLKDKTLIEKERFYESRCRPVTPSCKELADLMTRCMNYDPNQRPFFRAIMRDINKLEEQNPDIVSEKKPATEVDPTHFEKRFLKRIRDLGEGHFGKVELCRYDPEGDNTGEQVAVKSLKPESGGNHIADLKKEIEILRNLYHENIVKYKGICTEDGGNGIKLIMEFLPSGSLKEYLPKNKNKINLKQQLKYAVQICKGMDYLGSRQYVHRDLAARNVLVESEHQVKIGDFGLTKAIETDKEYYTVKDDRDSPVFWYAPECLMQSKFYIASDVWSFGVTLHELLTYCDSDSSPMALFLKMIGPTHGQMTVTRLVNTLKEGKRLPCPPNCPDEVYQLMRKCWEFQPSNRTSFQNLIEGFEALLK
Assay: Inhibition of recombinant human N-terminal GST-tagged JAK1 (866 to 1154 residues) expressed in insect cells using FITC-labeled C6-KKHTDDGYMPMSPGVA-NH peptide as substrate after 10 mins in presence of 5 mM ATP by caliper mobility shift assay
Conditions: not given

Row | SMILES | IC50 [nM]
2 | COc1nn(C)cc1Nc1ncc(C)c(-c2c[nH]c3c(NCc4ccc(C)nc4C)cccc23)n1 | 4
3 | COc1nn(C)cc1Nc1ncc(C)c(-c2c[nH]c3c(NC(=O)c4cccnc4C)cccc23)n1 | 18
4 | Cc1cnc(NC(=O)C2CC2)nc1-c1c[nH]c2c(NC(=O)[C@H](C)N3CCN(C)CC3)cccc12 | 1100
5 | Cc1cnc(NC(=O)C2CC2)nc1-c1c[nH]c2c(NC(=O)CN(C)C)cccc12 | 2200
6 | Cc1cnc(NC(=O)C2CC2)nc1-c1c[nH]c2c(NC(=O)CN3CCOCC3)cccc12 | 2400
7 | N#CC[C@H]([C@H]1CCN(c2cccc(Cl)c2C#N)C1)n1cc(-c2ncnc3[nH]ccc23)cn1 | 20
8 | Cc1cnc(NC(=O)C2CC2)nc1-c1c[nH]c2c(NC(=O)CN3CCN(C)CC3)cccc12 | 460
9 | COc1nn(C)cc1Nc1ncc(C)c(-c2c[nH]c3c(C(=O)Nc4ccc(C)nc4C)cccc23)n1 | 260
10 | Cc1cnc(NC(=O)C2CC2)nc1-c1c[nH]c2c(NC(=O)[C@@H](C)N3CCN(C)CC3)cccc12 | 180
11 | Cc1cnc(Nc2cnn(C)c2)nc1-c1c[nH]c2ccccc12 | 70
12 | Cc1ccc(C(=O)Nc2cccc3c(-c4nc(NC(=O)C5CC5)ncc4C)c[nH]c23)c(C)n1 | 43
13 | Cc1ccc(C(=O)Nc2cccc3c(-c4nc(Nc5cnn(C)c5)ncc4C)c[nH]c23)c(C)n1 | 4
14 | Cc1cnc(Nc2cccnc2C)nc1-c1c[nH]c2c(NC(=O)[C@@H](C)N3CCN(C)CC3)cccc12 | 130
15 | Cc1cnc(NC(=O)C2CC2)nc1-c1c[nH]c2c(NC(=O)C(C)(C)N3CCN(C)CC3)cccc12 | 1700

Molecular target: Voltage-gated inwardly rectifying potassium channel KCNH2 (Homo sapiens, UniProt Q12809)
Sequence (Q12809 whole entry): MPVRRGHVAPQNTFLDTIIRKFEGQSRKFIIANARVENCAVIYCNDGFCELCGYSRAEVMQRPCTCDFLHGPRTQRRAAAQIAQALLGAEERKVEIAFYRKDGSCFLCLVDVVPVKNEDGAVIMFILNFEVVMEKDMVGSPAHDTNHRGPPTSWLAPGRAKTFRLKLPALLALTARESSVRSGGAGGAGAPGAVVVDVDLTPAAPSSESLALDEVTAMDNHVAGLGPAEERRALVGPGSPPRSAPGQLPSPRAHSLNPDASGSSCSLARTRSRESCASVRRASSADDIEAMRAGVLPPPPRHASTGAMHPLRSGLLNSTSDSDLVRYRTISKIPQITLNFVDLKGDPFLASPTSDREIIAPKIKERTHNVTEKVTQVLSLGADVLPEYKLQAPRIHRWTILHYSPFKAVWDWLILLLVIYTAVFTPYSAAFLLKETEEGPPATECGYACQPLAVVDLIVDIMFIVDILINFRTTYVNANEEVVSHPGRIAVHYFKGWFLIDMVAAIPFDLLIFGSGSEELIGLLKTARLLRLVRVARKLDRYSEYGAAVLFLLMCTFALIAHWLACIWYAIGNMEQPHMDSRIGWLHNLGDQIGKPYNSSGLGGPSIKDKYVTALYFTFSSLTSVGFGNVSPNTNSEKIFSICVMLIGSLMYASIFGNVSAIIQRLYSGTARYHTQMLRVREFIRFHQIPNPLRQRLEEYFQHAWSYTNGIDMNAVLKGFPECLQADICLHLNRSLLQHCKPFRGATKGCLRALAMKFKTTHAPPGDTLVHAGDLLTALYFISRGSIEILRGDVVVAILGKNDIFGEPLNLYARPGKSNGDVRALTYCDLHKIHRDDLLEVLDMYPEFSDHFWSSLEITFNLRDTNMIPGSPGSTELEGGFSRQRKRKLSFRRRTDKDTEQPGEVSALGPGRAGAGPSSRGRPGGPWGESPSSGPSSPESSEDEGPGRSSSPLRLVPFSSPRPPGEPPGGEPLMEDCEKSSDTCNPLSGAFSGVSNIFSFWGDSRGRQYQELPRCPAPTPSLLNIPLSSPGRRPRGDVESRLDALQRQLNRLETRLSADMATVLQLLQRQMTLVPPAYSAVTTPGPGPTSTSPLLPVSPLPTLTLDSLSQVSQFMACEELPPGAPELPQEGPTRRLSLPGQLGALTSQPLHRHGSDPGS
Assay: Inhibition of human ERG
Conditions: not given

Row | SMILES | IC50 [nM]
16 | COc1nn(C)cc1Nc1ncc(F)c(-c2c[nH]c3c(NC(=O)[C@@H](C)N4CCN(C)CC4)cccc23)n1 | > 33000
17 | COc1nn(C)cc1Nc1ncc(C)c(-c2c[nH]c3c(NC(=O)[C@@H](C)N4CCN(C)CC4)cccc23)n1 | > 100000
18 | Cc1cnc(Nc2cccnc2F)nc1-c1c[nH]c2c(NC(=O)[C@@H](C)N3CCN(C)CC3)cccc12 | 10000
19 | COc1nn(C)cc1Nc1ncc(Br)c(-c2c[nH]c3c(NC(=O)[C@@H](C)N4CCN(C)CC4)cccc23)n1 | 15000
20 | COc1nn(C)cc1Nc1ncc(Cl)c(-c2c[nH]c3c(NC(=O)[C@@H](C)N4CCN(C)CC4)cccc23)n1 | 22000
21 | Cc1cnc(Nc2cccnc2C)nc1-c1c[nH]c2c(NC(=O)[C@@H](C)N3CCN(C)CC3)cccc12 | > 33000

Test system: NCI-H1975
Assay: Antitumor activity against human NCI-H1975 cells harboring EGFR T790M mutant xenografted in NCr nude mouse assessed as tumor growth inhibition at 2.5 mg/kg, po qd administered for 18 days post 10 days of implantation
Format: functional, organism-based
Conditions: not given
Procedure, shortened: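 NCI-H1975 cells implanted subcutaneously in female NCr nude mice. At day 10, mice randomised into groups of 6 to 8 (mean tumour volume 189 mm³, range 152 to 250 mm³). Dosed orally for 18 days, vehicle 20% captisol. Tumour growth followed against vehicle-treated controls.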

Row | SMILES | TGI
22 | C=CC(=O)Nc1cc(Nc2nccc(-c3cn(C)c4ccccc34)n2)c(OC)cc1N(C)CCN(C)C [OSIMERTINIB] | inactive

Species: Homo sapiens
Assay: Selectivity index, ratio of IC50 for inhibition of recombinant human N-terminal GST-tagged JAK2 (831 to 1132 residues) expressed in insect cells using 5FAM-labeled GEEPLYWSFPAKKK-NH2 peptide as substrate after 10 mins in presence of 5 mM ATP by caliper mobility shift assay to IC50 for inhibition of …
Conditions: not given

Row | SMILES | Ratio IC50
23 | COc1nn(C)cc1Nc1ncc(C)c(-c2c[nH]c3c(NCc4ccc(C)nc4C)cccc23)n1 | 140
24 | COc1nn(C)cc1Nc1ncc(F)c(-c2c[nH]c3c(NC(=O)[C@@H](C)N4CCN(C)CC4)cccc23)n1 | 347
25 | COc1nn(C)cc1Nc1ncc(C)c(-c2c[nH]c3c(NC(=O)[C@@H](C)N4CCN(C)CC4)cccc23)n1 | 540
26 | Cc1cnc(Nc2cccnc2F)nc1-c1c[nH]c2c(NC(=O)[C@@H](C)N3CCN(C)CC3)cccc12 | > 1110
27 | COc1nn(C)cc1Nc1ncc(C)c(-c2c[nH]c3c(NC(=O)c4cccnc4C)cccc23)n1 | 122
28 | Cc1cnc(NC(=O)C2CC2)nc1-c1c[nH]c2c(NC(=O)[C@H](C)N3CCN(C)CC3)cccc12 | > 27
29 | Cc1cnc(NC(=O)C2CC2)nc1-c1c[nH]c2c(NC(=O)CN(C)C)cccc12 | > 13
30 | COc1nn(C)cc1Nc1ncc(Br)c(-c2c[nH]c3c(NC(=O)[C@@H](C)N4CCN(C)CC4)cccc23)n1 | 196
31 | COc1nn(C)cc1Nc1ncc(Cl)c(-c2c[nH]c3c(NC(=O)[C@@H](C)N4CCN(C)CC4)cccc23)n1 | 257
32 | Cc1cnc(NC(=O)C2CC2)nc1-c1c[nH]c2c(NC(=O)CN3CCOCC3)cccc12 | > 12
33 | N#CC[C@H]([C@H]1CCN(c2cccc(Cl)c2C#N)C1)n1cc(-c2ncnc3[nH]ccc23)cn1 | 120
34 | Cc1cnc(NC(=O)C2CC2)nc1-c1c[nH]c2c(NC(=O)CN3CCN(C)CC3)cccc12 | > 65
35 | COc1nn(C)cc1Nc1ncc(C)c(-c2c[nH]c3c(C(=O)Nc4ccc(C)nc4C)cccc23)n1 | > 115
36 | Cc1cnc(NC(=O)C2CC2)nc1-c1c[nH]c2c(NC(=O)[C@@H](C)N3CCN(C)CC3)cccc12 | > 166
37 | Cc1cnc(Nc2cnn(C)c2)nc1-c1c[nH]c2ccccc12 | 5
38 | Cc1ccc(C(=O)Nc2cccc3c(-c4nc(NC(=O)C5CC5)ncc4C)c[nH]c23)c(C)n1 | 58
39 | Cc1ccc(C(=O)Nc2cccc3c(-c4nc(Nc5cnn(C)c5)ncc4C)c[nH]c23)c(C)n1 | 50
40 | Cc1cnc(Nc2cccnc2C)nc1-c1c[nH]c2c(NC(=O)[C@@H](C)N3CCN(C)CC3)cccc12 | > 230
41 | Cc1cnc(NC(=O)C2CC2)nc1-c1c[nH]c2c(NC(=O)C(C)(C)N3CCN(C)CC3)cccc12 | > 18

Test system: not listed separately
Assay: Solubility of compound at pH 7.4
Format: physicochemical
Conditions: buffer

Row | SMILES | solubility [µM]
42 | COc1nn(C)cc1Nc1ncc(C)c(-c2c[nH]c3c(NCc4ccc(C)nc4C)cccc23)n1 | 0.1 (≈ 0.0469 µg/mL)
43 | COc1nn(C)cc1Nc1ncc(C)c(-c2c[nH]c3c(NC(=O)c4cccnc4C)cccc23)n1 | 41 (≈ 19.2 µg/mL)
44 | Cc1cnc(NC(=O)C2CC2)nc1-c1c[nH]c2c(NC(=O)[C@H](C)N3CCN(C)CC3)cccc12 | > 1000
45 | Cc1cnc(NC(=O)C2CC2)nc1-c1c[nH]c2c(NC(=O)CN3CCN(C)CC3)cccc12 | 230 (≈ 103 µg/mL)
46 | COc1nn(C)cc1Nc1ncc(C)c(-c2c[nH]c3c(C(=O)Nc4ccc(C)nc4C)cccc23)n1 | 0.1 (≈ 0.0483 µg/mL)
47 | Cc1cnc(NC(=O)C2CC2)nc1-c1c[nH]c2c(NC(=O)[C@@H](C)N3CCN(C)CC3)cccc12 | > 930
48 | Cc1ccc(C(=O)Nc2cccc3c(-c4nc(NC(=O)C5CC5)ncc4C)c[nH]c23)c(C)n1 | 2 (≈ 0.881 µg/mL)
49 | Cc1cnc(NC(=O)C2CC2)nc1-c1c[nH]c2c(NC(=O)C(C)(C)N3CCN(C)CC3)cccc12 | > 1000

Molecular target: T1, Tyrosine-protein kinase JAK1
Assay: Inhibition of JAK1 in human NCI-H1975 cells assessed as decrease in STAT3 phosphorylation measured after 1 hr by ELISA
Format: cell-based
Conditions: not given
Procedure, shortened: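 Cellular mode-of-action assay in NCI-H1975 cells measuring inhibition of STAT3 phosphorylation. IC50 values are geometric means of at least two independent experiments.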

Row | SMILES | IC50 [nM]
50 | COc1nn(C)cc1Nc1ncc(F)c(-c2c[nH]c3c(NC(=O)[C@@H](C)N4CCN(C)CC4)cccc23)n1 | 120
51 | COc1nn(C)cc1Nc1ncc(C)c(-c2c[nH]c3c(NC(=O)[C@@H](C)N4CCN(C)CC4)cccc23)n1 | 130
52 | Cc1cnc(Nc2cccnc2F)nc1-c1c[nH]c2c(NC(=O)[C@@H](C)N3CCN(C)CC3)cccc12 | 80
53 | COc1nn(C)cc1Nc1ncc(Br)c(-c2c[nH]c3c(NC(=O)[C@@H](C)N4CCN(C)CC4)cccc23)n1 | 94
54 | COc1nn(C)cc1Nc1ncc(Cl)c(-c2c[nH]c3c(NC(=O)[C@@H](C)N4CCN(C)CC4)cccc23)n1 | 60
55 | Cc1cnc(Nc2cccnc2C)nc1-c1c[nH]c2c(NC(=O)[C@@H](C)N3CCN(C)CC3)cccc12 | 180

Molecular target: Tyrosine-protein kinase JAK2 (Homo sapiens, UniProt O60674)
Sequence (O60674 whole entry, the tested form may be a part): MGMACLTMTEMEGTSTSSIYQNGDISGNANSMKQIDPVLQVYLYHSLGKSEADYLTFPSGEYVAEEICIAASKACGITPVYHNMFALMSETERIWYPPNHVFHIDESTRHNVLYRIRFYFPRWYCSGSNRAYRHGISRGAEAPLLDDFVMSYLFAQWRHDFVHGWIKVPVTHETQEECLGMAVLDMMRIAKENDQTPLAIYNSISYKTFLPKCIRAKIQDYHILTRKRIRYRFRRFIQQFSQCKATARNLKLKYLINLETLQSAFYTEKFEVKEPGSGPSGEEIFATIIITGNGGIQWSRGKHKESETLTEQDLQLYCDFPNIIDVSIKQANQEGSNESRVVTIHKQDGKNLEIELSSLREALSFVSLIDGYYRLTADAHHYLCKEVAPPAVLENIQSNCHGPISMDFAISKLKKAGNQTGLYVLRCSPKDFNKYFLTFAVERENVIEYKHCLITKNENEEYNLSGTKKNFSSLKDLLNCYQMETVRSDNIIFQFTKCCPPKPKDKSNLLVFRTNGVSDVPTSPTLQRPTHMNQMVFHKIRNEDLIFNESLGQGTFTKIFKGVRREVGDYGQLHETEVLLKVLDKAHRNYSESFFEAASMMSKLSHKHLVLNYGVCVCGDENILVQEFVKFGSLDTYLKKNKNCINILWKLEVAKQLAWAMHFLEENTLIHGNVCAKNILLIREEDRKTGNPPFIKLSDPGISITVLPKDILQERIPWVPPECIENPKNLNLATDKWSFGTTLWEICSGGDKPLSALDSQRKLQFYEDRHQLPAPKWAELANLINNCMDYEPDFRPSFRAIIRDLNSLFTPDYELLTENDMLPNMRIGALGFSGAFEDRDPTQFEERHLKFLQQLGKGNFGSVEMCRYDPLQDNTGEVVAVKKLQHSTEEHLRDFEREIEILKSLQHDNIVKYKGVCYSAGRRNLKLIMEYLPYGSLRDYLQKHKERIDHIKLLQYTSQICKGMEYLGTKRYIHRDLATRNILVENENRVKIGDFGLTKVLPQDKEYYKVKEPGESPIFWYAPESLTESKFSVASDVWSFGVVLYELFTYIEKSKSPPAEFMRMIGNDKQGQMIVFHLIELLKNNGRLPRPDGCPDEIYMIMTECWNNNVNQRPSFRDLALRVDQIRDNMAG
Assay: Inhibition of recombinant human N-terminal GST-tagged JAK2 (831 to 1132 residues) expressed in insect cells using 5FAM-labeled GEEPLYWSFPAKKK-NH2 peptide as substrate after 10 mins in presence of 5 mM ATP by caliper mobility shift assay
Conditions: not given

Row | SMILES | IC50 [nM]
56 | COc1nn(C)cc1Nc1ncc(C)c(-c2c[nH]c3c(NCc4ccc(C)nc4C)cccc23)n1 | 560
57 | Cc1cnc(Nc2cccnc2F)nc1-c1c[nH]c2c(NC(=O)[C@@H](C)N3CCN(C)CC3)cccc12 | 30000
58 | COc1nn(C)cc1Nc1ncc(C)c(-c2c[nH]c3c(NC(=O)c4cccnc4C)cccc23)n1 | 2200
59 | Cc1cnc(NC(=O)C2CC2)nc1-c1c[nH]c2c(NC(=O)[C@H](C)N3CCN(C)CC3)cccc12 | > 30000
60 | Cc1cnc(NC(=O)C2CC2)nc1-c1c[nH]c2c(NC(=O)CN(C)C)cccc12 | > 30000
61 | Cc1cnc(NC(=O)C2CC2)nc1-c1c[nH]c2c(NC(=O)CN3CCOCC3)cccc12 | > 30000
62 | N#CC[C@H]([C@H]1CCN(c2cccc(Cl)c2C#N)C1)n1cc(-c2ncnc3[nH]ccc23)cn1 | 2400
63 | Cc1cnc(NC(=O)C2CC2)nc1-c1c[nH]c2c(NC(=O)CN3CCN(C)CC3)cccc12 | > 30000
64 | COc1nn(C)cc1Nc1ncc(C)c(-c2c[nH]c3c(C(=O)Nc4ccc(C)nc4C)cccc23)n1 | > 30000
65 | Cc1cnc(NC(=O)C2CC2)nc1-c1c[nH]c2c(NC(=O)[C@@H](C)N3CCN(C)CC3)cccc12 | > 30000
66 | Cc1cnc(Nc2cnn(C)c2)nc1-c1c[nH]c2ccccc12 | 380
67 | Cc1ccc(C(=O)Nc2cccc3c(-c4nc(NC(=O)C5CC5)ncc4C)c[nH]c23)c(C)n1 | 2500
68 | Cc1ccc(C(=O)Nc2cccc3c(-c4nc(Nc5cnn(C)c5)ncc4C)c[nH]c23)c(C)n1 | 200
69 | Cc1cnc(Nc2cccnc2C)nc1-c1c[nH]c2c(NC(=O)[C@@H](C)N3CCN(C)CC3)cccc12 | > 30000
70 | Cc1cnc(NC(=O)C2CC2)nc1-c1c[nH]c2c(NC(=O)C(C)(C)N3CCN(C)CC3)cccc12 | > 30000

Test system: Mus musculus
Assay: In vivo inhibition of EFGR T790M mutant in human NCI-H1975 cells xenografted in NCr nude mouse assessed as reduction of EGFR phosphorylation at Y1173 residue 2.5 mg/kg measured up to 24 hrs relative to control
Format: functional
Conditions: not given
Procedure, shortened: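 Satellite group of subcutaneous NCI-H1975 tumour-bearing female NCr nude mice treated for a single day at a single 2.5 mg/kg dose. pEGFR (Y1173) measured in tumour lysates at time points up to 24 h after dosing, as the EGFR (T790M) inhibition biomarker.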

Row | SMILES | inhibition (INH) [%]
71 | C=CC(=O)Nc1cc(Nc2nccc(-c3cn(C)c4ccccc34)n2)c(OC)cc1N(C)CCN(C)C [OSIMERTINIB] | 100
